Here are results for 39 molecules from ChEMBL document CHEMBL1148836, “3-Substituted-(5-arylfuran-2-ylcarbonyl)guanidines as NHE-1 inhibitors” (Bioorg Med Chem Lett, 2007).

Assay [1] addresses Sodium/hydrogen exchanger 1 (Homo sapiens, UniProt P19634). Briefly: Inhibition of human NHE1 expressed in PS120 cells. It is filed as cell-based. In short, it runs like this:
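PS120 variant cells selectively expressing human NHE-1. Inhibition measured as the effect on sodium-dependent pH recovery after imposed intracellular acidosis. IC50 values are means of three experiments.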

For assay [2], the system named is Heart. Briefly: Cardioprotective effect against ischemia reperfusion injury in rat heart assessed as left ventricular end diastolic pressure at 10 uM. The assay is classed as functional. In short, it runs like this:
(§1)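 Isolated rat heart ischemia/reperfusion model. Hearts exposed to 10 µM compound for 10 min before ischemia. Read-outs are recovery of contractile function as rate-pressure product (% RPP) and left ventricular end-diastolic pressure (mmHg), each compared with a vehicle group. Values are means, n = 3 or higher.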

Assay [3] has as its system Rattus norvegicus. Briefly: Cardioprotective effect against ischemia reperfusion injury in rat myocardial infarction model assessed as ratio of infarction size to area at risk at 0.1 mg/kg, iv. The assay is classed as functional, Myocardium. In outline:
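Rat myocardial infarction model. Animals stabilized 20 min after left thoracotomy, then 45 min coronary artery occlusion and 90 min reperfusion. Compound given at 0.1 mg/kg as bolus intravenous injection 5 min before ischemia onset. Infarct size measured as a ratio to area at risk (IS/AAR, %), compared with vehicle. Means, n = 3 or higher.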

In assay [4] the test system is Heart. Briefly: Cardioprotective effect against ischemia reperfusion injury in rat heart assessed as recovery of rate pressure product at 10 uM. The assay is classed as functional. In outline:
as §1

Bounds are passed on as bounds.

Sequence of Sodium/hydrogen exchanger 1 (P19634 whole entry): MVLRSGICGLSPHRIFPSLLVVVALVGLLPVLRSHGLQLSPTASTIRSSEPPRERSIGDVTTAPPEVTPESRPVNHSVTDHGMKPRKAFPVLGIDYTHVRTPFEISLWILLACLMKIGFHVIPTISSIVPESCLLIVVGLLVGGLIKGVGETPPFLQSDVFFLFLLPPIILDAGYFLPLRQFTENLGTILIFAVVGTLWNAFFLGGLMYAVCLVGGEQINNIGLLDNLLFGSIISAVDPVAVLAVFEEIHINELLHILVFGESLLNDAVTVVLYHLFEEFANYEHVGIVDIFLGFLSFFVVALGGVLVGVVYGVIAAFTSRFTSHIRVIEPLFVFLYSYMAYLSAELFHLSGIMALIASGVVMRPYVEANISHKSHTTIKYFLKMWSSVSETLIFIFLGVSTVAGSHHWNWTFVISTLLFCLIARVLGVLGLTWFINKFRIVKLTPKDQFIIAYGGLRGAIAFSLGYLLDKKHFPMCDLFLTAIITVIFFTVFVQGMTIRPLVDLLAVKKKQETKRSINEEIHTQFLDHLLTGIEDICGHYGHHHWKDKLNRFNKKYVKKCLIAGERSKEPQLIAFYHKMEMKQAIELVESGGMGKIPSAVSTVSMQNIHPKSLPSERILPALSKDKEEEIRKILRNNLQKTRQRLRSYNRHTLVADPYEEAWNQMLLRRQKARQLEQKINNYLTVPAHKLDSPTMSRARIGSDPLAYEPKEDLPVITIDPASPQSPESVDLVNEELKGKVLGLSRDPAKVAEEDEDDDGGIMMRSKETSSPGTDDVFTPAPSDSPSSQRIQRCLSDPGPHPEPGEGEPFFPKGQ

For `CC(=O)Nc1cc(-c2cccc(Cl)c2)oc1C(=O)NC(=N)N`, inhibition in assay [1] was half-maximal at 14 µM (IC50).

Take `N=C(N)NC(=O)c1oc(-c2cccc(Cl)c2)cc1-n1cccc1`: the half-inhibitory concentration (IC50) in assay [1] is 3 µM.

`CNc1cc(-c2ccccc2)oc1C(=O)N=C(N)N` returned a half-maximal inhibitory concentration (IC50) in assay [1] of 0.82 µM.

For `Cc1cc(-c2cccc(Cl)c2)oc1C(=O)NC(=N)N`, in assay [1], the concentration for half-maximal inhibition (IC50) is 0.024 µM.

`NC(N)=NC(=O)c1oc(-c2cc(Cl)ccc2Cl)cc1N1CCCCC1` yielded a 50% inhibitory concentration (IC50) in assay [1] of 0.48 µM.

Regarding `CC(=O)N(C)c1cc(-c2ccccc2)oc1C(=O)NC(=N)N`, the concentration for half-maximal inhibition (IC50) in assay [1] was greater than 30 µM.

The molecule `CN(C)c1cc(-c2cccc(Cl)c2)oc1C(=O)N=C(N)N` gave an IC50 in assay [1] of 0.12 µM.

In the case of `N=C(N)NC(=O)c1oc(-c2ccccc2)cc1N`, the IC50 in assay [1] was determined as 2.3 µM.

`CCc1cc(-c2cccc(Cl)c2)oc1C(=O)NC(=N)N`: the midpoint of inhibition in assay [1], the IC50, lay at 0.23 µM.

In assay [1], `CN(C)c1cc(-c2ccccc2)oc1C(=O)N=C(N)N` had an IC50 of 0.12 µM.

`CC(=O)N(C)c1cc(-c2cc(Cl)ccc2Cl)oc1C(=O)N=C(N)N` gave an IC50 in assay [1] greater than 30 µM.

As for `CNc1cc(-c2cccc(Cl)c2)oc1C(=O)N=C(N)N`, half-maximal inhibition in assay [1] (IC50) was put at 0.82 µM.

The molecule `NC(N)=NC(=O)c1oc(-c2cc(Cl)ccc2Cl)cc1N1CCCC1` showed an IC50 in assay [1] of 0.48 µM.

Take `CN(C)c1cc(-c2cc(Cl)ccc2Cl)oc1C(=O)NC(=N)N`: half-maximal inhibition in assay [1] (IC50) was put at 0.009 µM.

Consider `COc1ccc(Cl)cc1-c1cc(N(C)C(C)=O)c(C(=O)NC(=N)N)o1`, for which the half-inhibitory concentration (IC50) in assay [1] is 33 µM.

Molecule `Cc1ccc(C)c(-c2cc(N)c(C(=O)NC(=N)N)o2)c1` registered an IC50 in assay [1] of 0.072 µM.

In the case of `CC(C)c1ccc(C(=O)N=C(N)N)cc1S(C)(=O)=O` [CARIPORIDE], the Activity in assay [2] is 24 mmHg; in assay [3] it was 41%; in assay [4] it was 48%.

In assay [1], `Cc1cc(-c2cc(F)ccc2F)oc1C(=O)N=C(N)N` had an IC50 of 0.13 µM.

With `CC(=O)N(C)c1cc(-c2cccc(Cl)c2)oc1C(=O)NC(=N)N`, in assay [1], the IC50 was greater than 30 µM.

In assay [1], `COc1ccccc1-c1cc(N)c(C(=O)N=C(N)N)o1` gave an IC50 of 0.15 µM. For the same molecule, the Activity in assay [2] was 31 mmHg; in assay [3] it was 55%; in assay [4] it was 30%.

In assay [1], `CC(=O)Nc1cc(-c2ccccc2)oc1C(=O)N=C(N)N` showed an IC50 of 14 µM.

The molecule `N=C(N)NC(=O)c1oc(-c2cc(F)ccc2F)cc1N` registered an IC50 in assay [1] of 0.41 µM.

In assay [1], `Cc1cccc(-c2cc(N)c(C(=O)NC(=N)N)o2)c1` registered an IC50 of 0.77 µM.

In assay [1], `COc1ccc(Cl)cc1-c1cc(N(C)C)c(C(=O)N=C(N)N)o1` registered an IC50 of 0.012 µM. Besides, the Activity in assay [2] is recorded as 40 mmHg; in assay [4] it was 6.4%.

Regarding `NC(N)=NC(=O)c1oc(-c2cccc(F)c2)cc1N`, the IC50 in assay [1] worked out at 0.68 µM. The Activity in assay [2] came out at 25 mmHg; in assay [4] it was 49%.

In assay [1], `CC(=O)Nc1cc(-c2cc(Cl)ccc2Cl)oc1C(=O)N=C(N)N` came in with an IC50 of 6.2 µM.

In the case of `Cc1cc(-c2cc(Cl)ccc2Cl)oc1C(=O)NC(=N)N`, the IC50 in assay [1] turned out to be 0.016 µM.

In assay [1], `NC(N)=NC(=O)c1oc(-c2cccc(Cl)c2)cc1N` showed an IC50 of 0.15 µM. The results for the Activity in assay [2], in assay [3] and in assay [4] were 27 mmHg, 53% and 33%, respectively.

`COc1ccc(F)cc1-c1cc(N)c(C(=O)NC(=N)N)o1` gave an IC50 in assay [1] of 0.12 µM.

In assay [1], `COc1ccc(Cl)cc1-c1cc(NC(C)=O)c(C(=O)N=C(N)N)o1` had an IC50 of 4.5 µM.

`Cc1ccccc1-c1cc(N)c(C(=O)N=C(N)N)o1` displayed an IC50 in assay [1] of 0.24 µM. For the same molecule, the values for the Activity in assay [2], in assay [3] and in assay [4] were 28 mmHg, 47% and 30%, respectively.

On to `COc1ccc(Cl)cc1-c1cc(C)c(C(=O)N=C(N)N)o1`, for which half-maximal inhibition in assay [1] (IC50) was put at 0.01 µM. Besides, the results for the Activity in assay [2] and in assay [4] were 34 mmHg and 0.3%, respectively.

Molecule `NC(N)=NC(=O)c1oc(-c2ccccc2F)cc1N` registered an IC50 in assay [1] of 1.2 µM. The values for the Activity in assay [2] and in assay [4] were 20 mmHg and 62%, respectively.

With `NC(N)=NC(=O)c1oc(-c2cccc(Cl)c2)cc1N1CCCCC1`, the IC50 in assay [1] stood at 16 µM.

`N=C(N)NC(=O)c1oc(-c2cccc(Cl)c2)cc1N1CCCC1` yielded an IC50 in assay [1] of 5.1 µM.

The molecule `COc1ccc(Cl)cc1-c1cc(-c2ccccc2)c(C(=O)NC(=N)N)o1` displayed an IC50 in assay [1] of 5.6 µM.

On to `CNc1cc(-c2cc(Cl)ccc2Cl)oc1C(=O)N=C(N)N`, for which the half-maximal inhibitory concentration (IC50) in assay [1] amounted to 0.096 µM.

In assay [1], `N=C(N)NC(=O)c1oc(-c2cc(Cl)ccc2Cl)cc1N` yielded an IC50 of 0.008 µM.

In assay [1], `COc1ccc(Cl)cc1-c1cc(N)c(C(=O)N=C(N)N)o1` had an IC50 of 0.015 µM. The Activity in assay [2] is listed as 29 mmHg; in assay [4], 27%.
